Results published in ChEMBL document CHEMBL2346506, “Cytotoxicity and modulation of cancer-related signaling by (Z)- and (E)-3,4,3',5'-tetramethoxystilbene isolated from Eugenia rigida” (J Nat Prod, 2013).
The source made the active and inactive calls. The calls are words filed in the database; no cut-off is given here.

Assays:
[1] = tested on: BT-549; experiment: Cytotoxicity against human BT549 cells assessed as growth inhibition measured after 48 hrs by Neutral Red dye assay; settings: BT-549, 48 h
[2] = Inhibition of NFkappaB signaling pathway in human HeLa cells assessed as inhibition of PMA induced luciferase at 100 uM treated 30 mins before induction; type: cell-based
Method in brief: (§1)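 Reporter assay in cells transfected with pathway luciferase plasmids. Cells plated at 0.015 × 10⁶ per well in 10% FBS, switched after 24 h to DMEM with 1% FBS, then transfected. 24 h after transfection, compound (final 40, 60, 80 or 100 μM) was added, followed 30 min later by inducer (IL-6, TGF-β, wnt3a or PMA). Luciferase was read 4 or 6 h after induction (6 h for Notch, Wnt, Hedgehog). Value is the IC50 or the lowest concentration giving maximal 50–60% inhibition; two independent experiments.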

[3] = Inhibition of Notch signaling pathway in human HeLa cells assessed as inhibition of PMA induced luciferase at 100 uM treated 30 mins before induction; type: cell-based
Method in brief: as §1

[4] = tested on: HeLa; experiment: Inhibition of Stat3 signaling pathway in human HeLa cells assessed as inhibition of IL-6 induced luciferase at 100 uM treated 30 mins before induction; type: functional
Method in brief: as §1

[5] = Inhibition of Hedgehog signaling pathway in human HeLa cells assessed as inhibition of PMA induced luciferase at 100 uM treated 30 mins before induction; type: cell-based
Method in brief: as §1

[6] = Inhibition of AP1 signaling pathway in human HeLa cells assessed as inhibition of PMA induced luciferase at 100 uM treated 30 mins before induction; type: cell-based
Method in brief: as §1

[7] = tested on: HeLa; experiment: Cytotoxicity against human HeLa cells assessed as growth inhibition measured after 48 hrs by Neutral Red dye assay
[8] = tested on: KB; experiment: Cytotoxicity against human KB cells assessed as growth inhibition measured after 48 hrs by Neutral Red dye assay
[9] = tested on: SK-MEL; experiment: Cytotoxicity against human SK-MEL cells assessed as growth inhibition measured after 48 hrs by Neutral Red dye assay
[10] = Inhibition of Ets signaling pathway in human HeLa cells assessed as inhibition of PMA induced luciferase at 100 uM treated 30 mins before induction; type: cell-based
Method in brief: as §1

[11] = target: Forkhead box protein O1 (Homo sapiens) (UniProt Q12778); experiment: Inhibition of FoxO signaling pathway in human HeLa cells assessed as inhibition of luciferase at 100 uM […]; type: cell-based
[12] = tested on: LLC-PK1; experiment: Cytotoxicity against pig LLC-PK1 cells assessed as growth inhibition measured after 48 hrs by Neutral Red dye assay; settings: Sus scrofa, LLC-PK1, 48 h
[13] = tested on: SK-OV-3; experiment: Cytotoxicity against human SKOV3 cells assessed as growth inhibition measured after 48 hrs by Neutral Red dye assay; settings: SK-OV-3, 48 h
[14] = Inhibition of E2F signaling pathway in human HeLa cells assessed as inhibition of PMA induced luciferase at 100 uM treated 30 mins before induction; type: cell-based
Method in brief: as §1

[15] = target: Myc proto-oncogene protein (Homo sapiens) (UniProt P01106); experiment: Inhibition of Myc signaling pathway in human HeLa cells assessed as inhibition of PMA induced luciferase at 100 uM treated 30 mins before induction; type: cell-based
Method in brief: as §1

[16] = tested on: Vero; experiment: Cytotoxicity against african green monkey Vero cells assessed as growth inhibition measured after 48 hrs by Neutral Red dye assay; settings: Chlorocebus sabaeus
[17] = target: T1, Nitric oxide synthase, inducible (Mus musculus, UniProt P29477); experiment: Inhibition of iNOS in LPS-induced mouse RAW264.7 cells assessed as inhibition of […] at measured after 24 hrs; type: cell-based
T1 sequence (P29477 whole entry): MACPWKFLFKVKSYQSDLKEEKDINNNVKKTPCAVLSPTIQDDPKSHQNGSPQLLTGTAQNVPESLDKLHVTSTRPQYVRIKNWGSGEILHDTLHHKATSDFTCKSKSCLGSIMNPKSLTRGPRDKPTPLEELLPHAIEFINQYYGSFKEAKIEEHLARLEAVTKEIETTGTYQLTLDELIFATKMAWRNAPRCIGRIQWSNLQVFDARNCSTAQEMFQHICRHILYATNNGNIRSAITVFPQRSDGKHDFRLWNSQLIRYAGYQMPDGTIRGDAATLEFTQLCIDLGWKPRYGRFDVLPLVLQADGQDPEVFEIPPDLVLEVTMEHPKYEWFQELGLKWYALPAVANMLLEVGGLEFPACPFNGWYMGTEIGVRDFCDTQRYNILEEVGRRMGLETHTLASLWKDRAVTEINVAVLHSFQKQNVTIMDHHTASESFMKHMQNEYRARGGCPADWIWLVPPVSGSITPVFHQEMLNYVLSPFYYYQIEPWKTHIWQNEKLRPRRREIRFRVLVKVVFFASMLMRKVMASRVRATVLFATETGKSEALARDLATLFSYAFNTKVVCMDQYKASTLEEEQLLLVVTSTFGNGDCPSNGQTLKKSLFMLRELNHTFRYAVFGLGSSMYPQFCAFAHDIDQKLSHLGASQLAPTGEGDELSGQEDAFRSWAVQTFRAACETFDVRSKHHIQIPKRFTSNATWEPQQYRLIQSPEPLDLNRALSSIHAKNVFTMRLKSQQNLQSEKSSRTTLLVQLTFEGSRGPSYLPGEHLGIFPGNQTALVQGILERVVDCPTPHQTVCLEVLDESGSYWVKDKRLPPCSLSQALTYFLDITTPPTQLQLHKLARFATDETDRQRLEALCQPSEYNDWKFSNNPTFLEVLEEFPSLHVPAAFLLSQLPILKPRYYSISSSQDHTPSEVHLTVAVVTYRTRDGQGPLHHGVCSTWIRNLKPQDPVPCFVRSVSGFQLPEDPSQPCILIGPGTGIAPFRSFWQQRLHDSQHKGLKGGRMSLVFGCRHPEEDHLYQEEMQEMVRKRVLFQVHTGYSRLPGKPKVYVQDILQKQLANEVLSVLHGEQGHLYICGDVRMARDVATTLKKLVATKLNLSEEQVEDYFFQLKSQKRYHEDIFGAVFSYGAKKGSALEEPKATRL
Method in brief: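 Mouse RAW 264.7 macrophages were seeded at 50 000 cells/well and grown 24 h. They were pretreated with samples for 30 min, then stimulated with LPS at 5 μg/mL for 24 h. Nitrite in the supernatant was measured by Griess reagent, and inhibition was calculated against the vehicle control. IC50 came from dose–response curves, with cytotoxicity checked in parallel.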

Myc proto-oncogene protein (Homo sapiens), sequence (P01106 whole entry): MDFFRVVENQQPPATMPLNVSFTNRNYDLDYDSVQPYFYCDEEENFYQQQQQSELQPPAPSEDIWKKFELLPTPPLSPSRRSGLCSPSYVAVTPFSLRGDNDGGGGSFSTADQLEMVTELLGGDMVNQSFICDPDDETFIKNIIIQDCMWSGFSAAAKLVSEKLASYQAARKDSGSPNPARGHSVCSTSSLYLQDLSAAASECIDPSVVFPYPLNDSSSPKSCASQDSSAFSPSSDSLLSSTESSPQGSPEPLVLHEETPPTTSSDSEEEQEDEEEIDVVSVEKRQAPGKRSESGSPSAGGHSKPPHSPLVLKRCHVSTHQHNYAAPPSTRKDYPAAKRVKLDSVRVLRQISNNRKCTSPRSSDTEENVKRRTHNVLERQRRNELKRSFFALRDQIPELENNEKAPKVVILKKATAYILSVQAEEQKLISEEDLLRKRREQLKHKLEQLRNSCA
Forkhead box protein O1 (Homo sapiens), sequence (Q12778 whole entry): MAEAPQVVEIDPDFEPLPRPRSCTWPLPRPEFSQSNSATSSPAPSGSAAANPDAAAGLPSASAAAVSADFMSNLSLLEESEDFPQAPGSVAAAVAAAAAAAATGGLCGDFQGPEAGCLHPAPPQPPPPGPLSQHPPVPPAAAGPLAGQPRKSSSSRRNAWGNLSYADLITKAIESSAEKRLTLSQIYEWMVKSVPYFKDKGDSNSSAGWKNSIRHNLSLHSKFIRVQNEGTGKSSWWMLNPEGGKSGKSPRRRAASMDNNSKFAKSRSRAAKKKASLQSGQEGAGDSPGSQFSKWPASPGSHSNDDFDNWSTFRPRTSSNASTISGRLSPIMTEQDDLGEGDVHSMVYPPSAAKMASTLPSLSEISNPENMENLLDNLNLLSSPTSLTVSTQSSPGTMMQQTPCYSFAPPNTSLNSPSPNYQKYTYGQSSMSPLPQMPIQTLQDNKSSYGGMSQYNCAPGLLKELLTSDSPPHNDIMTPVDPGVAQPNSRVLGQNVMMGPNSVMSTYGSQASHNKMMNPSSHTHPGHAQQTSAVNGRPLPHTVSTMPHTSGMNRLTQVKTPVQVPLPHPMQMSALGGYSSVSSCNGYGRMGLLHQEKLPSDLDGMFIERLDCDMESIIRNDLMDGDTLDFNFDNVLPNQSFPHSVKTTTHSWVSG

Row | Structure (SMILES) | IC50 [1] | inhibition [2] | inhibition [3] | inhibition [4] | inhibition [5] | inhibition [6] | IC50 [7] | IC50 [8] | IC50 [9] | inhibition [10] | inhibition [11] | IC50 [12] | IC50 [13] | inhibition [14] | inhibition [15] | IC50 [16] | IC50 [17]
1 | COc1ccc(/C=C/c2cc(OC)cc(OC)c2)cc1 [TRISMETHOXYRESVERATROL] | 15.6 µM | inactive | inactive | inactive | inactive | inactive | 13.3 µM | 17.7 µM | 12.2 µM | inactive | inactive | 20 µM | 55.5 µM | inactive | inactive | 26.7 µM | 
2 | COc1cccc2c1C(=O)c1c(O)c3c(c(O)c1C2=O)C[C@@](O)(C(=O)CO)C[C@@H]3O[C@H]1C[C@H](N)[C@H](O)[C@H](C)O1 [DOXORUBICIN] | 3.7 µM |  |  |  |  |  | 3.9 µM | 3.8 µM | 1.5 µM |  |  | 1.6 µM | 2.6 µM |  |  | > 9.2 µM | 
3 | C=C1C(=O)O[C@@H]2C3O[C@]3(C)CC/C=C(\C)CC[C@@H]12 (some centres undefined) |  |  |  |  |  |  |  |  |  |  |  |  |  |  |  |  | 8 µM
